According to ChEMBL document CHEMBL2346564, “Synthesis and biological evaluation of nitric oxide releasing derivatives of 6-amino-3-n-butylphthalide as potential antiplatelet agents” (Bioorg Med Chem Lett, 2013):
In brackets after ≈: the same amount, converted by molar mass.

How the values were obtained:
[1] = Antiplatelet activity in rabbit platelet rich plasma assessed as inhibition of ADP-induced platelet aggregation at 0.1 mM incubated for 5 mins prior to ADP challenge measured after 5 mins by Born's turbidimetric method relative to control; type: functional; conditions: Oryctolagus cuniculus
How it was run: (§1)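 Rabbit platelet-rich plasma, adjusted with platelet-poor plasma (centrifuged 3000 rpm, 10 min, room temperature) to 400–450 × 10⁹ platelets/L and used within 3 h of blood collection. PRP pre-incubated with vehicle or compound (0.1 mM) for 5 min at 37 °C, then ADP 10 μM added. Maximum aggregation rate recorded over 5 min by Born turbidimetry. Inhibition (%) = 100% − MAR(compound)/MAR(vehicle). Mean ± SD, n = 6.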

[2] = Induction of nitric oxide release in phosphate buffer assessed as nitrite level at 0.1 mM measured every 15 mins for 120 mins followed by every 30 mins for 180 mins by Griess assay; type: physicochemical; conditions: 100 µM
How it was run: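 Compound at 0.1 mM in phosphate buffer solution, kept at room temperature for 15–300 min. Sampled every 15 min up to 120 min, then every 30 min. Samples mixed with sulfanilamide and N-(1-naphthyl)ethylenediamine dihydrochloride and held 5–10 min at room temperature in the dark. Absorbance read at 540 nm and converted to nitrite (μmol/L) with a nitrite standard curve. Intra-group variation under 10%.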

[3] = Antiplatelet activity in rabbit platelet rich plasma assessed as inhibition of ADP-induced platelet aggregation at 0.1 mM incubated for 5 mins prior to ADP challenge measured after 5 mins by Born's turbidimetric method in presence of hemoglobin relative to control; type: functional; conditions: Oryctolagus cuniculus; how it was run: as §1
Platelet [4] = assay: Ratio of compound activity to 6-amino 3-n-butylphthalide activity for inhibition of ADP-induced platelet aggregation in rabbit platelet rich plasma at 0.1 mM; type: functional, Oryctolagus cuniculus
Platelet [5] = assay: Ratio of compound activity to 3-n-butylphthalide activity for inhibition of ADP-induced platelet aggregation in rabbit platelet rich plasma at 0.1 mM; type: functional, Oryctolagus cuniculus
[6] = Aqueous solubility of the compound in normal saline after 5 hrs by UV-spectrophotometric analysis; conditions: normal saline (aqueous solubility, as described)

Row | Activity [2] [µmol/L] | solubility at 5 h [6] [µM] | SMILES | inhibition at 100 µM [1] [%] | inhibition at 100 µM [3] [%] | Ratio (Platelet [4]) | Ratio (Platelet [5])
1 |  |  | CCCCC1OC(=O)c2cc(N)ccc21 (configuration not stated) | 18.4 |  |  | 
2 | 3.67 |  | CCCCC1OC(=O)c2cc(NC(=O)CO[N+](=O)[O-])ccc21 (configuration not stated) | 22.2 |  |  | 
3 | 12.88 | 1180 (≈ 380 µg/mL) | CCCCC1OC(=O)c2cc(NC(=O)CCO[N+](=O)[O-])ccc21 (configuration not stated) | 30.4 | 23.1 | 2 | 2
4 | 7.1 |  | CCCCC1OC(=O)c2cc(NC(=O)CCCO[N+](=O)[O-])ccc21 (configuration not stated) | 28.6 |  |  | 
5 | 1.82 |  | CCCCC1OC(=O)c2cc(NC(=O)c3ccccc3OCCO[N+](=O)[O-])ccc21 (configuration not stated) | 15.2 |  |  | 
6 | 2.21 |  | CCCCC1OC(=O)c2cc(NC(=O)c3ccc(OCCO[N+](=O)[O-])cc3)ccc21 (configuration not stated) | 20 |  |  | 
7 | 6.82 |  | CCCCC1OC(=O)c2cc(NC(=O)c3cccc(OCCO[N+](=O)[O-])c3)ccc21 (configuration not stated) | 26.6 |  |  | 
8 | 2.18 | 580 (≈ 248 µg/mL) | CCCCC1OC(=O)c2cc(NC(=O)c3ccccc3OCCCO[N+](=O)[O-])ccc21 (configuration not stated) | 16.7 |  |  | 
9 | 3.88 | 750 (≈ 321 µg/mL) | CCCCC1OC(=O)c2cc(NC(=O)c3ccc(OCCCO[N+](=O)[O-])cc3)ccc21 (configuration not stated) | 22.8 |  |  | 
10 | 7.27 | 1060 (≈ 454 µg/mL) | CCCCC1OC(=O)c2cc(NC(=O)c3cccc(OCCCO[N+](=O)[O-])c3)ccc21 (configuration not stated) | 28.8 |  |  | 
11 |  |  | CCCCC1OC(=O)c2cc(NC(=O)c3ccccc3OCCCCO[N+](=O)[O-])ccc21 (configuration not stated) | 13.6 |  |  | 
12 |  |  | CCCCC1OC(=O)c2cc(NC(=O)c3ccc(OCCCCO[N+](=O)[O-])cc3)ccc21 (configuration not stated) | 18.2 |  |  | 
13 |  |  | CCCCC1OC(=O)c2cc(NC(=O)c3cccc(OCCCCO[N+](=O)[O-])c3)ccc21 (configuration not stated) | 21.6 |  |  | 
14 |  | 540 (≈ 103 µg/mL) | CCCCC1OC(=O)c2ccccc21 (racemic) [RAC-3-N-BUTYLPHTHALIDE] | 15.7 |  |  | 
15 |  |  | Clc1ccccc1CN1CCc2sccc2C1 [TICLOPIDINE] | 26.4 |  |  | 
